According to ChEMBL document CHEMBL1143617, “Potential antitumor agents. 37. Synthesis and antitumor activity of guanylhydrazones from imidazo[2,1-b]thiazoles and from the new heterocyclic system thiazolo[2',3':2,3]imidazo[4,5-c]quinoline” (2005):

Tests used:
[1] = species on record: Rattus norvegicus; assay: Inhibitory effect on mitochondrial respiration in […]-uncoupled rat liver mitochondria; Activity measured as succinate-O2 activity adding succinate; assay type: functional
How it was run: (§1)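 Isolated coupled rat liver mitochondria; compound at 35 µM. Oxygen consumption was measured polarographically with a Clark electrode. Reactions were started with a saturating amount of substrate: glutamate/malate (NADH-O2), succinate (succinate-O2) or ascorbate/TMPD (Complex IV). The uncoupled rate was obtained by adding 2,4-dinitrophenol. The respiratory control index was also derived. Rates are in ngA oxygen/min/mg protein, mean of five and eight independent measures.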

[2] = species on record: Rattus norvegicus; assay: Inhibitory effect on mitochondrial respiration in […]-uncoupled rat liver mitochondria; Activity measured as NADH-O2 activity adding glutamate/malate; assay type: functional; how it was run: as §1
[3] = species on record: Rattus norvegicus; assay: Compound was tested against rat liver mitochondria respiration; Activity as respiratory control index measured as succinate-O2 activity adding succinate; assay type: functional; how it was run: as §1
[4] = species on record: Rattus norvegicus; assay: Compound was tested against rat liver mitochondria respiration; Activity as respiratory control index measured as NADH-O2 activity adding glutamate/malate; assay type: functional; how it was run: as §1
[5] = species on record: Rattus norvegicus; assay: Inhibitory effect on mitochondrial respiration in […]-uncoupled rat liver mitochondria; Activity measured as TMPD test complex IV activity adding ascorbate; assay type: functional; how it was run: as §1
[6] = species on record: Rattus norvegicus; assay: Compound was tested against rat liver mitochondria respiration; Activity as respiratory control index measured as TMPD test complex IV activity adding ascorbate; assay type: functional; how it was run: as §1
[7] = tested on: K562; assay: Growth inhibitory power against human leukemia (K-562)cell line; assay type: functional
How it was run: (§2)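 NCI 60 human tumour cell line panel, entered after a three-cell-line prescreen. Five concentrations at 10-fold dilutions: 10-4, 10-5, 10-6, 10^-7 and 10^-8 M. Results given as log values of growth inhibitory power (GI50) and cytostatic effect.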

[8] = tested on: RXF 393; assay: Growth inhibitory power against human renal (RXF 393) cell line; assay type: functional; how it was run: as §2
[9] = tested on: COLO 205; assay: Growth inhibitory power against human colon (COLO 205) cell line; assay type: functional; how it was run: as §2
[10] = tested on: OVCAR-3; assay: Growth inhibitory power against human ovarian (OVCAR-3) cell line cell line; assay type: functional; how it was run: as §2
[11] = species on record: Rattus norvegicus; assay: Inhibitory effect on mitochondrial respiration in coupled rat liver mitochondria at 35 uM concentration measured as succinate-O2 activity adding succinate; State 3
[12] = species on record: Rattus norvegicus; assay: Inhibitory effect on mitochondrial respiration in coupled rat liver mitochondria at 35 uM concentration measured as succinate-O2 activity adding succinate; State 4
[13] = species on record: Rattus norvegicus; assay: Inhibitory effect on mitochondrial respiration in coupled rat liver mitochondria at 35 uM concentration measured as NADH-O2 activity adding glutamate/malate; State 4
[14] = species on record: Rattus norvegicus; assay: Inhibitory effect on mitochondrial respiration in coupled rat liver mitochondria at 35 uM concentration measured as NADH-O2 activity adding glutamate/malate; State 3
[15] = species on record: Rattus norvegicus; assay: Inhibitory effect on mitochondrial respiration in coupled rat liver mitochondria at 35 uM concentration measured as TMPD test complex IV activity adding ascorbate; State 3
[16] = species on record: Rattus norvegicus; assay: Inhibitory effect on mitochondrial respiration in coupled rat liver mitochondria at 35 uM concentration measured as TMPD test complex IV activity adding ascorbate; State 4
[17] = tested on: Panel NCI-60 (60 carcinoma cell lines); assay: Cytostatic effect against human cancer cell line; (Range=-4.01 to -5.65); assay type: functional; conditions: read-out: Log TGI (converted); how it was run: as §2
[18] = tested on: Panel NCI-60 (60 carcinoma cell lines); assay: Growth inhibitory power against human cancer cell line; (Range=-4.04 to -6.08); assay type: functional; how it was run: as §2
[19] = tested on: Panel NCI-60 (60 carcinoma cell lines); assay: Cytotoxic effect against human cancer cell line; (Range=-4.01 to -5.01); assay type: functional
How it was run: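 NCI 60-cell-line panel, tested at five 10-fold dilutions from 10^-4 M down to 10^-8 M. Results are expressed as log values of growth inhibitory power (GI50) and cytostatic effect.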

Structure (SMILES) | TGI [17] [nM] | GI50 [18] [nM] | LC50 (50% lethal concentration) [19] [nM] | further results
COc1cc([N+](=O)[O-])c(OC)cc1-c1nc2sc(Cl)cn2c1/C=N/N=C(N)N |  |  |  | Actvity (ngAoxigen/min/mg of RLM) [1]: 81.7; Actvity (ngAoxigen/min/mg of RLM) [2]: 74.2; Actvity [3]: 1.7; Actvity [4]: 2.3; Actvity (ngAoxigen/min/mg of RLM) [5]: 158; Actvity [6]: 1.5; GI50 [7]: 1910 nM; GI50 [8]: 1450 nM; GI50 [9]: 1550 nM; GI50 [10]: 589 nM; Actvity (ngAoxigen/min/mg of RLM) [11]: 54.9; Actvity (ngAoxigen/min/mg of RLM) [12]: 33.4; Actvity (ngAoxigen/min/mg of RLM) [13]: 23.1; Actvity (ngAoxigen/min/mg of RLM) [14]: 47.7; Actvity (ngAoxigen/min/mg of RLM) [15]: 142; Actvity (ngAoxigen/min/mg of RLM) [16]: 98
COc1cc([N+](=O)[O-])c(OC)cc1-c1nc2sc(C)cn2c1/C=N/N=C(N)N | < 2240 | < 832 | < 9770 | 
COc1cc([N+](=O)[O-])c(OC)cc1-c1nc2sc(C)c(C)n2c1/C=N/N=C(N)N | < 2240 | < 832 | < 9770 | 
COc1ccc(OC)c([N+](=O)[O-])c1-c1nc2sc(C)cn2c1/C=N/N=C(N)N | < 2240 | < 832 | < 9770 | 
COc1cc2ncc3c(nc4sccn43)c2cc1OC | < 2240 | < 832 | < 9770 | 
O=C1C=CC(=O)c2c1ncc1c2nc2sccn21 | < 2240 | < 832 | < 9770 | 
COc1ccc(OC)c([N+](=O)[O-])c1-c1nc2sccn2c1/C=N/N=C(N)N | < 2240 | < 832 | < 9770 | 
CCCc1cn2c(/C=N/N=C(N)N)c(-c3c(OC)ccc(OC)c3[N+](=O)[O-])nc2s1 | < 2240 | < 832 | < 9770 | 
COc1cc([N+](=O)[O-])c(OC)cc1-c1nc2sccn2c1/C=N/NC(=N)N | < 2240 | < 832 | < 9770 | 
COc1ccc(OC)c2c1ncc1c2nc2sccn21 | < 2240 | < 832 | < 9770 | 
COc1cc(OC)c([N+](=O)[O-])cc1-c1nc2sccn2c1/C=N/N=C(N)N | < 2240 | < 832 | < 9770 | 
COc1ccc(OC)c([N+](=O)[O-])c1-c1nc2scc(C)n2c1/C=N/N=C(N)N | < 2240 | < 832 | < 9770 | 
COc1ccc(-c2nc3sccn3c2/C=N/N=C(N)N)cc1OC | < 2240 | < 832 | < 9770 | 
CC(/C=N/NC(=N)N)=N/NC(=N)N |  |  |  | Actvity (ngAoxigen/min/mg of RLM) [1]: 169; Actvity (ngAoxigen/min/mg of RLM) [2]: 106; Actvity [3]: 3.7; Actvity [4]: 4.9; Actvity (ngAoxigen/min/mg of RLM) [5]: 156; Actvity [6]: 1.7; Actvity (ngAoxigen/min/mg of RLM) [11]: 141; Actvity (ngAoxigen/min/mg of RLM) [12]: 39.2; Actvity (ngAoxigen/min/mg of RLM) [13]: 17.9; Actvity (ngAoxigen/min/mg of RLM) [14]: 80; Actvity (ngAoxigen/min/mg of RLM) [15]: 128; Actvity (ngAoxigen/min/mg of RLM) [16]: 91.1
COc1cc([N+](=O)[O-])c(OC)cc1-c1nc2scc(C)n2c1/C=N/N=C(N)N | < 2240 | < 832 | < 9770 | 
COc1ccc(OC)c(-c2nc3sccn3c2/C=N/N=C(N)N)c1 | < 2240 | < 832 | < 9770 | 
COc1ccc(OC)c([N+](=O)[O-])c1-c1nc2n(c1/C=N/N=C(N)N)CCS2 | < 2240 | < 832 | < 9770 | 
COc1cc(-c2nc3sccn3c2/C=N/N=C(N)N)c([N+](=O)[O-])cc1OC | < 2240 | < 832 | < 9770 | 
N=C(N)N/N=C/c1c(-c2cc(O)ccc2O)nc2sccn12 | < 2240 | < 832 | < 9770 | 
N=C(N)/N=N/c1ccc(NNC(=N)N)c2ncc3c(nc4sccn43)c12 | < 2240 | < 832 | < 9770 | 
COc1ccc(OC)c([N+](=O)[O-])c1-c1nc2sc(C)c(C)n2c1/C=N/N=C(N)N | < 2240 | < 832 | < 9770 | 
N=C(N)N/N=C/c1c(-c2ccc(O)c(O)c2)nc2sccn12 | < 2240 | < 832 | < 9770 | 
COc1cc([N+](=O)[O-])c(OC)cc1-c1nc2n(c1/C=N/N=C(N)N)CCS2 | < 2240 | < 832 | < 9770 | 
COc1ccc(OC)c([N+](=O)[O-])c1-c1nc2sc(Cl)cn2c1/C=N/N=C(N)N | < 2240 | < 832 | < 9770 | 
